pEC50, pIC50: −log10 of the molar value.
Columns and labels:
Hepatitis C virus [1] = assay: Inhibition of HCV 1b histidine tagged NS5B-delta55 polymerase-mediated RNA synthesis expressed in Escherichia coli BL21 cells assessed as decrease in accumulation of pppGC product; set-up: species or system Hepatitis C virus subtype 1b
Outline: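 Recombinant NS5B-Δ55 with C-terminal His6, purified. Mix holds 10 µM RNA template (3′ end of HCV minus strand), 100 µM α-32P-CTP, 50 µM GTP and inhibitor 0–500 µM. Started with 1 µM NS5B, 30 °C 15 min, EDTA/formamide quench. pppGC resolved on sequencing gel, phosphorimager-quantified; IC50 fitted, ≥3 experiments.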

Hepatitis C virus [2] = assay: Antiviral activity against HCV 1b in human Huh-5-2 cells assessed as inhibition of viral replication after 72 hrs by luciferase assay; format: functional, organism-based, Hepacivirus hominis; conditions: genotype 1b, Huh-5-2, 72 h
Outline: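 Huh-5-2 cells carrying HCV 1b subgenomic replicon (luciferase reporter), seeded 7000/well and left 24 h; five 5-fold serial dilutions from 50 µg/mL (~60 µM) added in medium without G418; 37 °C, 5% CO2, 72 h. Luciferase read after Glo-lysis; signal as % of untreated cultures, EC50 calculated. Interferon α-2a (500 IU) positive control.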

[3] = Cytotoxicity against human Huh-5-2 cells after 3 days by MTS assay; format: cell-based
Outline: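 Parallel Huh-5-2 replicon cultures seeded 7000 cells/well, treated the same way as the antiviral assay (five 5-fold dilutions from ~60 µM, no G418). Cell proliferation measured 3 days after compound addition by MTS bioreduction to formazan, read on a plate reader.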

Structure (SMILES)	pIC50 (Hepatitis C virus [1])	pEC50 (Hepatitis C virus [2])	CC50 at 72 h [3] [µM]
CO[C@@H]1[C@H](OP(=O)(NCCCN(C)C)OC[C@H]2O[C@H](n3ccc(N)nc3=O)[C@H](O)[C@@H]2O)[C@H](COP(=O)(O)O)O[C@H]1n1cnc2c(=O)[nH]c(N)nc21 (stereo not given in full)	< 3.70		
CO[C@@H]1[C@H](OP(=O)(NCCCCCC(=O)O)OC[C@H]2O[C@@H](n3ccc(N)nc3=O)[C@H](O)[C@@H]2O)[C@@H](COP(=O)(O)O)O[C@H]1n1cnc2c(=O)[nH]c(N)nc21 (stereo not given in full)	4.16	4.39	> 60
COCCNP(=O)(OC[C@H]1O[C@@H](n2ccc(N)nc2=O)[C@H](O)[C@@H]1O)O[C@H]1[C@@H](OC)[C@H](n2cnc3c(=O)[nH]c(N)nc32)O[C@@H]1COP(=O)(O)O (stereo not given in full)	3.97	< 4.22	> 60
CO[C@@H]1[C@H](OP(=O)(NCCCCCC(=O)O)OC[C@H]2O[C@@H](n3ccc(N)nc3=O)[C@H](O)[C@@H]2O)[C@@H](CO)O[C@H]1n1cnc2c(=O)[nH]c(N)nc21 (stereo not given in full)	3.80		
COCCNP(=O)(OC[C@H]1O[C@@H](n2ccc(N)nc2=O)[C@H](O)[C@@H]1O)O[C@H]1[C@@H](OC)[C@H](n2cnc3c(=O)[nH]c(N)nc32)O[C@@H]1CO (stereo not given in full)	< 3.70		
CO[C@@H]1[C@H](OP(=O)(NCCCCCC(=O)O)OC[C@H]2O[C@@H](n3ccc(N)nc3=O)[C@H](O)[C@@H]2O)[C@@H](COP(=O)(O)S)O[C@H]1n1cnc2c(=O)[nH]c(N)nc21 (stereo not given in full)	4.28	4.42	> 60
COCCNP(=O)(OC[C@H]1O[C@@H](n2ccc(N)nc2=O)[C@H](O)[C@@H]1O)O[C@H]1[C@@H](OC)[C@H](n2cnc3c(=O)[nH]c(N)nc32)O[C@@H]1COP(=O)(O)S (stereo not given in full)	4.33	< 4.22	> 60

— ChEMBL document CHEMBL1140133, “Phosphoramidate dinucleosides as hepatitis C virus polymerase inhibitors” (J Med Chem, 2008)
